The IC50 is the point on the concentration scale where inhibition reaches its midpoint. Lower therefore signals higher potency.

This assay concerns the target Phosphatidylinositol 4-kinase beta (Homo sapiens, UniProt Q9UBF8). The assay is described as follows: Inhibition of human PIK4Cbeta (1 to 801 residues) by ADP Glo HTS assay. The method in brief:
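Lipid kinase selectivity assessed in a 15-kinase panel (Dundee University lipid kinase panel), IC50 determined.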

Phosphatidylinositol 4-kinase beta, sequence (Q9UBF8 whole entry, the tested form may be a part): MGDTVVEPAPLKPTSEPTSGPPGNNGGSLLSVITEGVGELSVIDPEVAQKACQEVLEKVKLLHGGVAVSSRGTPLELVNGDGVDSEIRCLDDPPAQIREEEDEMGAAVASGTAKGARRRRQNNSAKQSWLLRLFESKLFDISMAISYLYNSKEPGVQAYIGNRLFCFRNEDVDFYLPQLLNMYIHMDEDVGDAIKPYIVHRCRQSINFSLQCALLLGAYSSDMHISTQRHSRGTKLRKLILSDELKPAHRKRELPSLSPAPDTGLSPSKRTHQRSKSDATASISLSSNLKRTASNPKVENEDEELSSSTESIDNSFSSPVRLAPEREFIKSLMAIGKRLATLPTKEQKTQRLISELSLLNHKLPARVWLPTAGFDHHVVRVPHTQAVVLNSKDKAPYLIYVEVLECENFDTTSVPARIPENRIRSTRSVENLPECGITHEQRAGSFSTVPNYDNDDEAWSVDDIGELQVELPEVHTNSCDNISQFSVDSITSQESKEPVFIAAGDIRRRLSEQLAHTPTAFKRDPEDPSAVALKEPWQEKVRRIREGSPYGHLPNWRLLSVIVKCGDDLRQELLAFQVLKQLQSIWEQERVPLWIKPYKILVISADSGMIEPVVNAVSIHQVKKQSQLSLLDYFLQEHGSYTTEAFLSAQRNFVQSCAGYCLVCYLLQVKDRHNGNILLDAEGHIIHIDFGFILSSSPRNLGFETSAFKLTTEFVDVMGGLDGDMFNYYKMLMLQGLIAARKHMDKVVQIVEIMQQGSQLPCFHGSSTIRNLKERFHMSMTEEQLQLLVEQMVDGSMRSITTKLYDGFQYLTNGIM

In the case of `O=C(c1cc([C@H]2CCCN2c2cc(F)cc(F)c2)c2oc(N3CCOCC3)cc(=O)c2c1)N1CCOCC1`, the half-maximal inhibitory concentration (IC50) was > 50 µM.

The record behind these values is ChEMBL document CHEMBL4014298, “Discovery of a series of 8-(1-phenylpyrrolidin-2-yl)-6-carboxamide-2-morpholino-4H-chromen-4-one as PI3Kβ/δ inhibitors for the treatment of PTEN-deficient tumours” (Bioorg Med Chem Lett, 2017).
